For series [1] the following is noted: introduction; ref [15]–[17]; cited from earlier work.
Series [2] is described as follows: Serum teicoplanin trough concentration. The settings on record: day 4. Type of series: in vivo, Chinese patients. Summed up: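 Day-4 serum (2–3 mL, additive-free tubes, spun 3,500 rpm 10 min) drawn 30 min before maintenance dose; trough measured by HPLC. Cure or failure judged days 5–7 after last dose from symptoms, laboratory and bacteriological findings. Target 15–30 mg/L; mean ± SD.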

For series [3] the following is noted: introduction; ref [15]–[17]; cited from earlier work. The source holds these as a separate data set.
Setting [4] is: Group B, n=30, loading 400 mg q12h x3, maintenance 400 mg/day.
The mark [5] stands for this setting: Group C, n=17, loading 400 mg q12h x2, maintenance 200 mg/day.
The mark [6] stands for this setting: Group D, n=30, loading 400 mg q12h x1-3, maintenance 200 mg/day.

Here are results for 1 substance from PMC5759846 (Infection and Drug Resistance, 2018).

Take teicoplanin: the plasma protein-binding rate entry in series [1] was “over 90%”. Besides, in series [2] (38 patients with failed response, all groups, mean ± SD, SD), the “Mean teicoplanin Cmin for a failure” value amounted to 10010 ± 2370 ng/mL. Further, the “Mean teicoplanin Cmin for a successful response” value in series [2] (75 patients with clinical cure, all groups, mean ± SD, SD) turned out to be 18920 ± 5120 ng/mL. Also, the entries for the “Proportion of patients achieving target range Cmin 15–30 mg/L” value in series [2] (setting [4]), in series [2] (setting [5]) and in series [2] (setting [6]) were 66.67%, 70.59% and 23.33%, respectively. Moreover, the “Proportion of patients with Cmin 10–30 mg/L” value in series [2] (setting [4]) is 86.67%; in series [2] (setting [5]) it was 88.23%; in series [2] (setting [6]), 70%. The elimination half-life in series [3] is 30 to 180 h.
